In ChEMBL document CHEMBL1128374, “Preparation and in vitro activities of ethers of [D-serine]8-cyclosporin” (J Med Chem, 1995):
In brackets after ≈: the same amount, converted by molar mass.

How the values were obtained:
Type in all cases: functional
Mus musculus [1] = species: Mus musculus; experiment: In vitro inhibition of interleukin-2 (IL-2) production induced by stimulating lymphocytes derived from mouse spleens with the […]; details: Spleen
Method in brief: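 Compounds added with concanavalin A to the primary culture; supernatants collected at 48 h. IL-2 content measured by growth of IL-2-dependent CTLL cells, read as tritiated thymidine incorporation after 48 h. IC50 determined, with cyclosporin A run in parallel.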

Mus musculus [2] = species: Mus musculus; experiment: In vitro efficacy to suppress lymphocyte proliferation as measured by the incorporation of a labeled precursor ([3H]- thymidine) into DNA in Mixed Lymphocyte reaction (MLR).
Method in brief: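 Cells from spleens of female CBA mice aged 8–10 weeks (ca. 5 x 10^5). Compounds made up at 20 mg/mL in 9:1 (v/v) ethanol/Tween 80, then diluted in saline before adding to medium. Four concentrations per compound across 1.8–1000 ng/mL, in triplicate cultures. IC50 is the calculated concentration giving 50% inhibition of proliferation. Cyclosporin A run in parallel as control.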

Mus musculus [3] = species: Mus musculus; experiment: In vitro efficacy on humoral immune response by Mishell-Dutton assay (MD).
Method in brief: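 Spleen lymphocytes from female OF1 mice (ca. 10 x 10^6) cultured 3 days with sheep erythrocytes (ca. 30 x 10^6) and test compound. Cells then plated on agar with fresh erythrocytes; plaques form by complement lysis. Read-out is the count of antibody-producing plaque-forming cells. Cyclosporin A run in parallel.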

SMILES | IC50 (Mus musculus [1]) | IC50 (Mus musculus [2]) | IC50 (Mus musculus [3])
C/C=C/C[C@@H](C)[C@@H](O)[C@H]1C(=O)N[C@@H](CC)C(=O)N(C)CC(=O)N(C)[C@@H](CC(C)C)C(=O)N[C@@H](C(C)C)C(=O)N(C)[C@@H](CC(C)C)C(=O)N[C@@H](C)C(=O)N[C@H](COCC(=O)OC(C)(C)C)C(=O)N(C)[C@@H](CC(C)C)C(=O)N(C)[C@@H](CC(C)C)C(=O)N(C)[C@@H](C(C)C)C(=O)N1C | > 1 µg/mL | 0.24 µg/mL (≈ 0.18 µM) | 0.41 µg/mL (≈ 0.308 µM)
C/C=C/C[C@@H](C)[C@@H](O)[C@H]1C(=O)N[C@@H](CC)C(=O)N(C)CC(=O)N(C)[C@@H](CC(C)C)C(=O)N[C@@H](C(C)C)C(=O)N(C)[C@@H](CC(C)C)C(=O)N[C@@H](C)C(=O)N[C@H](COC)C(=O)N(C)[C@@H](CC(C)C)C(=O)N(C)[C@@H](CC(C)C)C(=O)N(C)[C@@H](C(C)C)C(=O)N1C | 0.024 µg/mL (≈ 0.0195 µM) | < 0.008 µg/mL | < 0.01 µg/mL
C/C=C/C[C@@H](C)[C@@H](O)[C@H]1C(=O)N[C@@H](CC)C(=O)N(C)CC(=O)N(C)[C@@H](CC(C)C)C(=O)N[C@@H](C(C)C)C(=O)N(C)[C@@H](CC(C)C)C(=O)N[C@@H](C)C(=O)N[C@H](COCc2ccccc2)C(=O)N(C)[C@@H](CC(C)C)C(=O)N(C)[C@@H](CC(C)C)C(=O)N(C)[C@@H](C(C)C)C(=O)N1C | 0.095 µg/mL (≈ 0.0726 µM) | 0.25 µg/mL (≈ 0.191 µM) | 0.46 µg/mL (≈ 0.351 µM)
C/C=C/C[C@@H](C)[C@@H](O)[C@H]1C(=O)N[C@@H](CC)C(=O)N(C)CC(=O)N(C)[C@@H](CC(C)C)C(=O)N[C@@H](C(C)C)C(=O)N(C)[C@@H](CC(C)C)C(=O)N[C@@H](C)C(=O)N[C@H](COCCOCCO)C(=O)N(C)[C@@H](CC(C)C)C(=O)N(C)[C@@H](CC(C)C)C(=O)N(C)[C@@H](C(C)C)C(=O)N1C | 0.075 µg/mL (≈ 0.0574 µM) | 0.17 µg/mL (≈ 0.13 µM) | 0.035 µg/mL (≈ 0.0268 µM)
C/C=C/C[C@@H](C)[C@@H](O)[C@H]1C(=O)N[C@@H](CC)C(=O)N(C)CC(=O)N(C)[C@@H](CC(C)C)C(=O)N[C@@H](C(C)C)C(=O)N(C)[C@@H](CC(C)C)C(=O)N[C@@H](C)C(=O)N[C@H](CO)C(=O)N(C)[C@@H](CC(C)C)C(=O)N(C)[C@@H](CC(C)C)C(=O)N(C)[C@@H](C(C)C)C(=O)N1C | < 0.008 µg/mL | < 0.008 µg/mL | 0.026 µg/mL (≈ 0.0213 µM)
C/C=C/C[C@@H](C)[C@@H](O)[C@H]1C(=O)N[C@@H](CC)C(=O)N(C)CC(=O)N(C)[C@@H](CC(C)C)C(=O)N[C@@H](C(C)C)C(=O)N(C)[C@@H](CC(C)C)C(=O)N[C@@H](C)C(=O)N[C@H](COCC(C)CO)C(=O)N(C)[C@@H](CC(C)C)C(=O)N(C)[C@@H](CC(C)C)C(=O)N(C)[C@@H](C(C)C)C(=O)N1C (some centres undefined) | 0.017 µg/mL (≈ 0.0132 µM) | 0.013 µg/mL (≈ 0.0101 µM) | 0.024 µg/mL (≈ 0.0186 µM)
C/C=C/C[C@@H](C)[C@@H](O)[C@H]1C(=O)N[C@@H](CC)C(=O)N(C)CC(=O)N(C)[C@@H](CC(C)C)C(=O)N[C@@H](C(C)C)C(=O)N(C)[C@@H](CC(C)C)C(=O)N[C@@H](C)C(=O)N[C@H](COCC(N)=O)C(=O)N(C)[C@@H](CC(C)C)C(=O)N(C)[C@@H](CC(C)C)C(=O)N(C)[C@@H](C(C)C)C(=O)N1C | 0.07 µg/mL (≈ 0.0549 µM) | 0.064 µg/mL (≈ 0.0502 µM) | 0.063 µg/mL (≈ 0.0494 µM)
C/C=C/C[C@@H](C)[C@@H](O)[C@H]1C(=O)N[C@@H](CC)C(=O)N(C)CC(=O)N(C)[C@@H](CC(C)C)C(=O)N[C@@H](C(C)C)C(=O)N(C)[C@@H](CC(C)C)C(=O)N[C@@H](C)C(=O)N[C@H](COCCO)C(=O)N(C)[C@@H](CC(C)C)C(=O)N(C)[C@@H](CC(C)C)C(=O)N(C)[C@@H](C(C)C)C(=O)N1C [OXECLOSPORIN] | 0.006 µg/mL (≈ 0.00475 µM) | < 0.008 µg/mL | 0.018 µg/mL (≈ 0.0143 µM)
